Assay results from ChEMBL document CHEMBL1141571, “Design, synthesis, and trypanocidal activity of new aminoadamantane derivatives” (J Med Chem, 2008).
Counter-ions that a name gives are not always drawn.

What follows are compounds tested on Trypanosoma brucei (assay: Antitrypanosomal activity against Trypanosoma brucei).
Assay type: functional, organism-based
Outline: (§1)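 In vitro assay against bloodstream-form T. brucei grown at pH 7.4. Concentrations inhibiting growth by 50% (IC50) and 90% (IC90) were calculated. Values are the mean of triplicate experiments ± SEM.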

| Compound | IC50 [nM] |
| --- | --- |
| NC1CCC(C23CC4CC(CC(C4)C2)C3)CC1 (configuration not stated) | 330 |
| NC12CC3CC(C1)CC(C1CCCCC1)(C3)C2 | 520 |
| NCCC12CC3CC(C1)CC(c1ccccc1)(C3)C2 | 620 |

The compounds below were run on Trypanosoma brucei (assay: Antitrypanosomal activity against Trypanosoma brucei 427 at pH 7.4).
Assay type: functional, organism-based
Outline: as §1

| Compound | IC90 [nM] | IC50 [nM] |
| --- | --- | --- |
| CC(N)C12CC3CC(CC(C3)C1)C2 (configuration not stated) [RIMANTADINE HYDROCHLORIDE] | 14000 | – |
| CCCCCCCCCCCCCCC12CC3CC(CC(C3)/C1=N\NC(N)=S)C2 | 540 | 420 |
| NC12CC3CC(CC(C3)C1)C2 [AMANTADINE HYDROCHLORIDE] | > 132000 | > 132000 |
| CCCCCCCCCCCCCCC12CC3CC(CC(C3)C1N)C2 (configuration not stated) | 1980 | 920 |
| CCCCCCCCCCC12CC3CC(CC(C3)C1NCC)C2 (configuration not stated) | 1650 | 1090 |
| CCCCCCCCCCC12CC3CC(CC(C3)C1N)C2 (configuration not stated) | 670 | 480 |
| CCCCCCCCCCCCCCC12CC3CC(CC(C3)/C1=N\NC(=N)N)C2 | 1300 | 840 |
| CCCCCCC12CC3CC(CC(C3)/C1=N\NC(=N)N)C2 | – | > 6000 |
| N=C(N)N/N=C1\C2CC3CC(C2)CC1(c1ccccc1)C3 | 2810 | 2120 |
| CCCCCCCCC12CC3CC(CC(C3)/C1=N\NC(=N)N)C2 | – | > 6000 |
| NC1C2CC3CC(C2)CC1(Cc1ccccc1)C3 (configuration not stated) | 2650 | 2070 |
| N=C(N)N/N=C1\C2CC3CC(C2)CC1(Cc1ccccc1)C3 | 470 | 410 |
| CCCCCCC12CC3CC(CC(C3)/C1=N\NC(N)=S)C2 | 5640 | 2810 |
| CCCCCCCCC12CC3CC(CC(C3)C1N)C2 (configuration not stated) | 1060 | 800 |
| CCCCCCCCCCCCC12CC3CC(CC(C3)C1N)C2 (configuration not stated) | 670 | 470 |
| CCCCCCC12CC3CC(CC(C3)C1N)C2 (configuration not stated) | 1730 | 1320 |
| CCCCCCCCCCC12CC3CC(CC(C3)/C1=N\NC(=N)N)C2 | 110 | 90 |
| CCCCCCC12CC3CC(CC(C3)C1NCC)C2 (configuration not stated) | – | > 2000 |
| CCCCCCCCCCCCC12CC3CC(CC(C3)C1NCC)C2 (configuration not stated) | 1060 | 590 |
